Here are results for 8 molecules from ChEMBL document CHEMBL1143169, “Highly water-soluble prodrugs of anthelmintic benzimidazole carbamates: synthesis, pharmacodynamics, and pharmacokinetics” (J Med Chem, 2008).

By AUC is commonly meant the area under the concentration-time curve, a measure of exposure. As usually defined, the Tmax is the time at which the peak concentration occurs. By Cmax is commonly meant the highest concentration seen after dosing. What is called solubility is how much of the substance goes into solution per volume.

Data set [1] in a line: AUC in pig at 5.0 mg/kg, po. The data set is classed as ADME, organism-based, Sus scrofa. Conditions: plasma. Set-up: dose 5 mg/kg, route oral. An outline of the steps: (§1)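 Swine received a single oral dose of 5.0 mg/kg, given as an aqueous solution or suspension. Plasma levels of fenbendazole, fenbendazole sulfoxide and fenbendazole sulfone were measured over time. Cmax, Tmax and AUC were derived for each analyte.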

Data set [2] relates to Sus scrofa. In words: Tmax in pig at 5.0 mg/kg, po assessed as fenbendazole sulfoxide level. Type of data set: ADME, organism-based. On the set-up: dose 5 mg/kg, route oral. Conditions: in vivo. An outline of the steps:
as §1

Data set [3] has as its system Sus scrofa. The data set can be described thus: Cmax in pig at 5.0 mg/kg, po assessed as fenbendazole sulfoxide level. On the set-up: dose 5 mg/kg, route oral. Type of data set: ADME, organism-based. Conditions: in vivo. In a few lines:
as §1

The test system of data set [4] is Sus scrofa. The data set can be described thus: AUC in pig at 5.0 mg/kg, po assessed as fenbendazole sulfone level. The data set is classed as ADME, organism-based, Plasma. On the set-up: dose 5 mg/kg, route oral. The following applies: in vivo. In a few lines:
as §1

A short description of data set [5]: Tmax in pig at 5.0 mg/kg, po. Conditions: in vivo. Set-up: dose 5 mg/kg, route oral. Type of data set: ADME, organism-based, Sus scrofa. In a few lines: as §1
For data set [6], the system named is Sus scrofa. The data set can be described thus: Cmax in pig at 5.0 mg/kg, po assessed as fenbendazole sulfone level. The following applies: in vivo. Type of data set: ADME, organism-based. On the set-up: dose 5 mg/kg, route oral. An outline of the steps:
as §1

The subject of data set [7] is Sus scrofa. The data set can be described thus: AUC in pig at 5.0 mg/kg, po assessed as fenbendazole sulfoxide level. Set-up: dose 5 mg/kg, route oral. The following applies: in vivo. The data set is classed as ADME, organism-based, Plasma. An outline of the steps:
as §1

Data set [8] concerns Sus scrofa. The data set can be described thus: Tmax in pig at 5.0 mg/kg, po assessed as fenbendazole sulfone level. Set-up: dose 5 mg/kg, route oral. Conditions: in vivo. The data set is classed as ADME, organism-based. In a few lines:
as §1

The nature of data set [9]: Cmax in pig at 5.0 mg/kg, po. Type of data set: ADME, organism-based, Sus scrofa. On the set-up: dose 5 mg/kg, route oral. Conditions: in vivo. An outline of the steps:
as §1

The nature of data set [10]: Aqueous stability of the compound. The data set is classed as physicochemical. Conditions: buffer. An outline of the steps: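 The compound was dissolved in water at 50 mM and held at pH 5 and at pH 9 for 8 h at room temperature. Remaining intact compound was measured by UV-HPLC.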
Data set [11] in a line: Aqueous solubility at pH 7.4. The data set is classed as physicochemical.
The subject of data set [12] is Sus scrofa. In words: (§2) AUC in pig at 6.8 mg/kg, po assessed as sodium (2-(methoxycarbonyl)-5-(phenylsulphonyl)-1H-benzo[d]imidazol-1-yl)methyl phosphate level. Type of data set: ADME, organism-based, Plasma. Set-up: dose 6.8 mg/kg, route oral. The following applies: in vivo.
Data set [13] concerns Sus scrofa. In words: Cmax in pig at 6.8 mg/kg, po assessed as sodium (2-(methoxycarbonyl)-5-(phenylsulphonyl)-1H-benzo[d]imidazol-1-yl)methyl phosphate. Type of data set: ADME, organism-based. Set-up: dose 6.8 mg/kg, route oral. Conditions: in vivo.
The test system of data set [14] is Sus scrofa. In words: (§3) Tmax in pig at 6.8 mg/kg, po assessed as sodium (2-(methoxycarbonyl)-5-(phenylsulphonyl)-1H-benzo[d]imidazol-1-yl)methyl phosphate level. Type of data set: ADME, organism-based. On the set-up: dose 6.8 mg/kg, route oral. Conditions: in vivo.
In data set [15] the test system is Sus scrofa. The data set is described as §2. Set-up: dose 6.8 mg/kg, route oral. The data set is classed as ADME, organism-based, Plasma. The following applies: in vivo. The source holds these as a separate data set.
Data set [16] relates to Sus scrofa. The data set can be described thus: Cmax in pig at 6.8 mg/kg, po. The following applies: in vivo.
Data set [17] has as its system Sus scrofa. Described as §3. The data set is classed as ADME, organism-based. Set-up: dose 6.8 mg/kg, route oral. The following applies: in vivo. This is another data set of the same source.
The test system of data set [18] is Oesophagostomum dentatum. The data set can be described thus: Anthelmintic activity against Oesophagostomum dentatum infected pig assessed as worm burden reduction. The data set is classed as functional.
The subject of data set [19] is Oesophagostomum dentatum. The data set can be described thus: Anthelmintic activity against Oesophagostomum dentatum infected pig assessed as reduction in fecal egg shedding. The data set is classed as functional.

The source made the active and inactive calls. The rule behind the calls is not given here.

For the molecule `COC(=O)Nc1nc2ccc(Sc3ccccc3)cc2[nH]1` [FENBENDAZOLE], the AUC in data set [1] came to 310 ng·h/mL; with Sus scrofa [4] it was 12730 ng·h/mL; with Sus scrofa [7], 35000 ng·h/mL. In addition, the Tmax was found to be 17 h in the data set on Sus scrofa [2], 5.4 h in data set [5] and 34 h in the data set with Sus scrofa [8]. Moreover, the Cmax in the data set on Sus scrofa [3] was 1090 ng/mL; in the data set with Sus scrofa [6], 380 ng/mL; in [9] it was 50 ng/mL.

As to `COC(=O)Nc1nc2cc([S+]([O-])c3ccccc3)ccc2n1COP(=O)([O-])O.[Na+]` (stereo unspecified), in data set [10], the Stability was over 8 h. For the same molecule, in data set [11], the solubility is over 50 mM.

In the case of `COC(=O)Nc1nc2cc(C(=O)c3ccc(F)cc3)ccc2n1COP(=O)([O-])O.[Na+]`, in data set [10], the Stability is over 8 h. This molecule yielded a solubility in [11] of over 50 mM.

`COC(=O)Nc1nc2cc(Sc3ccccc3)ccc2n1COP(=O)([O-])O.[Na+]`: the AUC in the data set with Sus scrofa [12] stood at 58770 ng·h/mL; in the data set with Sus scrofa [15] it was 31150 ng·h/mL. The molecule further gave a Stability in data set [10] of over 8 h. Further, the Cmax in the data set on Sus scrofa [13] came to 780 ng/mL; in the data set with Sus scrofa [16], 1410 ng/mL. For the same molecule, the Tmax in the data set with Sus scrofa [14] is 36 h; in the data set on Sus scrofa [17], 15 h. The molecule further yielded a solubility in data set [11] of 130 mM. Further, the outcome with Oesophagostomum dentatum [18] and in the data set with Oesophagostomum dentatum [19] was Active.

`CCCSc1ccc2c(c1)nc(NC(=O)OC)n2COP(=O)([O-])O.[Na+]` returned a Stability in data set [10] of over 8 h. Moreover, the solubility in data set [11] was over 50 mM.

As to `CCCCc1ccc2c(c1)nc(NC(=O)OC)n2COP(=O)([O-])O.[Na+]`, the Stability in [10] was over 8 h. In [11], the solubility is over 50 mM.

In data set [10], `COC(=O)Nc1nc2cc(C(=O)c3ccccc3)ccc2n1COP(=O)([O-])O.[Na+]` returned a Stability of over 8 h. Also, in data set [11], the solubility is over 50 mM.

Turning to `COC(=O)Nc1nc2cc(Sc3ccccc3)ccc2[nH]1`, the outcome with Oesophagostomum dentatum [18] and in the data set on Oesophagostomum dentatum [19] was Active.
